Measured values gathered from unrelated publications.
Each line is one published result; the experiments were not run side by side.
Effect on: cell growth or viability

Cc1n[nH]c2ccc3nc(-c4ccc(C(=O)NCCN(C)C)cc4F)c4c(c3c12)CCCC4 has a GI50 of 95 nM (ML-2; 72 h).
The IC50 of C=C[C@]1(C)C=C2CC[C@H]3C(C)(C)CCC[C@]3(C)[C@H]2CC1 is reported as 108000 nM (HuCC-A1; MTT; 75 h).
CCCCCCCCCCCCCCCCCCOc1cccc(CC(=O)OCC[N+]2(C)CCCC2)c1 gave an inhibition of 14.6% (NCI-H226; SRB; 10 µM).
Cc1nc(Nc2ncc(C(=O)Nc3c(C)cccc3Cl)s2)cc(N2CC[C@H](O)C2)n1 gave an IC50 of over 10000 nM (SU-DHL-8; ATP luminescence; 72 h).
CCCCCCCCCCCCCCCCCCOc1ccccc1CC(=O)OCC[N+](CC)(CC)CC gave an inhibition of 46.3% (NCI-H226; SRB; 10 µM).
CC(C)(C)c1cnc(CSc2cnc(NC(=O)C3CCN(C(=O)CCCCCCCN4Cc5cc6c(cc5C4)C(=O)N(C4CCC(=O)NC4=O)C6=O)CC3)s2)o1 (stereo not shown) has an IC50 of 57 nM (NCI-H226; MTT).
For CCc1nc(C(N)=O)c(Nc2ccc(N3CCC(N4CCN(C)CC4)CC3)c(OC)c2)nc1NC1CCOCC1, the GI50 was 902 nM (ML-2; 72 h).
CN1CCC(NC2CCc3[nH]c4c(C(N)=O)ccc(-c5ccccc5Cl)c4c3C2)CC1 (stereo not shown) gave an IC50 of 27.3 nM (MINO; 96 h).
C=C(NC(=O)C(=C)NC(=O)c1csc(C2=N[C@@H]3c4csc(n4)[C@H]4NC(=O)c5csc(n5)[C@H]([C@](C)(O)[C@@H](C)O)NC(=O)[C@H]5CSC(=N5)/C(=C/C)NC(=O)[C@H]([C@@H](C)O)NC(=O)c5csc(n5)[C@]3(CC2)NC(=O)[C@H](C)NC(=O)C(=C)NC(=O)[C@H](C)NC(=O)[C@H]([C@@H](C)CC)N[C@@H]2C=Cc3c([C@H](C)O)cc(nc3[C@H]2O)C(=O)O[C@@H]4C)n1)C(N)=O has an EC50 of 3200 nM (Calu-1).
CCCCCCCCCCCCCCCCCCOc1ccccc1CC(=O)OCC[N+]1(C)CCCCC1 has an inhibition of 71.9% (NCI-H226; SRB; 10 µM).
Nc1ccccc1NC(=O)c1ccc(Cn2cnc3c(Nc4ccc(Cl)cc4)ncnc32)cc1 gave an IC50 of 920 nM (U-937; MTT; 72 h).
Cc1n[nH]c2ccc3nc(-c4ccc(C(=O)NCCN(C)C)cc4)c4c(c3c12)CCCC4 gave a GI50 of 429 nM (ML-2; 72 h).
The IC50 of COc1cccc2c1C(=O)c1c(O)c3c(c(O)c1C2=O)C[C@@](O)(C(=O)CO)C[C@@H]3O[C@H]1C[C@H](N)[C@H](O)[C@H](C)O1 is reported as 861 nM (HuCC-A1; MTT).
For CCCCCCCCCCCCCCCCCCOc1ccc(CC(=O)OCC[N+](C)(C)C)cc1, the inhibition was 4.87% (NCI-H226; SRB; 10 µM).
CN(C)CCNC(=O)c1ccc(-c2nc3ccc4[nH]ncc4c3c3c2CCCCC3)cc1 gave a GI50 of 698 nM (ML-2; 72 h).
The IC50 of CN1C(=O)C(=O)c2cc3c(c4c2c1cc1ccccc14)OCO3 is reported as 44400 nM (HuCC-A1; MTT; 75 h).
For CN(C)CCNC(=O)c1ccc(-c2nc3ccc4[nH]ncc4c3c3c2CCCCC3)c(F)c1, the GI50 was 1160 nM (U-937; 72 h).
For Nc1ccccc1NC(=O)c1ccc(Cn2cnc3c(Nc4ccc(Br)cc4F)ncnc32)cc1, the IC50 was 1370 nM (U-937; MTT; 72 h).
With CN(C)CCNC(=O)c1ccc(-c2nc3ccc4[nH]ncc4c3c3c2CCCC3)cc1 the GI50 was 658 nM (U-937; 72 h).
COc1ccc(Nc2ncnc3c2ncn3Cc2ccc(C(=O)Nc3ccccc3N)cc2)cc1 gave an IC50 of 22800 nM (U-937; MTT; 72 h).
CCCCCCCCCCCCCCCCCCOc1ccccc1CC(=O)OCC[N+]1(C)CCOCC1 gave an inhibition of 50.2% (NCI-H226; SRB; 10 µM).
O=C(NO)c1ccc(Cn2cnc3c(Nc4ccc(F)c(Cl)c4)ncnc32)cc1 gave an IC50 of 2940 nM (U-937; MTT; 72 h).
CCCCCCCCCCCCCCCCCCOc1ccc(CC(=O)OCCC[N+](C)(C)C)cc1 gave an inhibition of 22.1% (NCI-H226; SRB; 10 µM).
Cc1n[nH]c2ccc3nc(-c4ccc(C(=O)NCCN(C)C)cc4)c4c(c3c12)CCCCC4 has a GI50 of 5920 nM (U-937; 72 h).
CCCCCCCCCCCCCCCCCCOc1ccccc1CC(=O)OCCC[N+](C)(C)C has an inhibition of 22% (NCI-H226; SRB; 10 µM).
For CN(C)CCNC(=O)c1ccc(-c2nc3ccc4[nH]ncc4c3c3c2CCCC3)c(F)c1, the GI50 was 243 nM (ML-2; 72 h).
CCCCCCCCCCCCCCCCCCOc1ccc(CC(=O)OCC[N+]2(C)CCCC2)cc1 has an inhibition of 7.36% (NCI-H226; SRB; 10 µM).
COc1cccc2c1C(=O)c1c(O)c3c(c(O)c1C2=O)C[C@@](O)(C(=O)CO)C[C@@H]3O[C@H]1C[C@H](N)[C@H](O)[C@H](C)O1 has an IC50 of 11.7 nM (MINO; 96 h).
